# From ChEMBL document CHEMBL3734704, “Synthesis and Biological Evaluation of Novel Bouchardatine Derivatives as Potential Adipogenesis/Lipogenesis Inhibitors for Antiobesity Treatment” (J Med Chem, 2015)
# Activity calls are given as the source filed them. The calls are words filed in the database; no cut-off is given here.
# What was measured:
# 3T3-L1 [1] = experiment: Inhibition of cell differentiation in mouse 3T3L1 cells assessed as delayed time point of cell contact inhibition at 0.5 uM for 9 days; format: functional
# Method in brief: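 3T3-L1 preadipocytes were induced to differentiate (IBMX/dexamethasone/insulin for 3 days, then insulin) with compound added from day 0 at 0.5 or 5 µM; DMSO vehicle served as control. Cells were collected and counted every day to follow proliferation and to find when contact inhibition resumed.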
# 3T3-L1 [2] = experiment: Inhibition of adipogenesis in mouse 3T3L1 cells assessed as reduction in mature adipocytes number at 1 uM measured during 0 to 3,0 to 6,0 to 9, 3 to 6, 3 to 9 and 6 to 9 days by oil red O staining based microscopic analysis; format: functional, cell-based
# Method in brief: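 Differentiation was induced two days post-confluence (day 0) with IBMX/dexamethasone/insulin for 3 days, then insulin medium. Compound at 1 µM was present during days 0-3, 0-6, 0-9, 3-6, 3-9 or 6-9. On day 9, cells were fixed in 4% formaldehyde, stained with Oil Red O for 30 min, and imaged by microscopy. A TG assay was also run; DMSO vehicle served as control.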
# [3] = molecular target: T1, Serine/threonine-protein kinase STK11 (Mus musculus) (UniProt Q9WTK7); experiment: Activation of LKB1-mediated AMPK in mouse 3T3L1 cells assessed as increase in phophorylated AMPK alpha at Thr 172 residue level at 3 uM by western blot analysis; format: cell-based; conditions: 3T3-L1, TDE = time-dependent effect
# T1 sequence (whole entry): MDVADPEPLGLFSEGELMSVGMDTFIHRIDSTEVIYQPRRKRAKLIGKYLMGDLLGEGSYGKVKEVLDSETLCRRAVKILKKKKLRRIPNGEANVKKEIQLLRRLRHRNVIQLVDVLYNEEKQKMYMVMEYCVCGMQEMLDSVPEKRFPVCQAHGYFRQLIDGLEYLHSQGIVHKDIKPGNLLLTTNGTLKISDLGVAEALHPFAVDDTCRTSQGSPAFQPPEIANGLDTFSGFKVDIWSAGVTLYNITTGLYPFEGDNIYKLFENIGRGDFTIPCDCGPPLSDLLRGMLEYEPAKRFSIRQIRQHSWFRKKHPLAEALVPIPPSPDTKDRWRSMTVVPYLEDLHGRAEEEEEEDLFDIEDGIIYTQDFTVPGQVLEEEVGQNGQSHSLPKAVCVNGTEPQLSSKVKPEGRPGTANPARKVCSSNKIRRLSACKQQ
# Method in brief: (§1)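 3T3-L1 preadipocytes held in adipogenic cocktail with or without compound at 3 µM, time course (10 min, 2 h, 24 h) during differentiation. Lysis in RIPA with protease/phosphatase inhibitors, SDS-PAGE, PVDF, BSA block, primary antibody 16 h at 4 °C, HRP secondary. Bands normalized to GAPDH, with the 10 min DMSO group set as 100%; n = 3.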
# 3T3-L1 [4] = experiment: Induction of apoptosis in mouse 3T3L1 cells assessed as viable cells at 3 uM after 24 hrs by annexin-V-FITC and PI staining based flow cytometry (reference value: 98.95%); format: functional; conditions: 3T3-L1, 24 h, read-out: Activity
# [5] = molecular target: T1, Serine/threonine-protein kinase STK11 (Mus musculus); experiment: Activation of LKB1-mediated ACC in mouse 3T3L1 cells assessed as increase in phophorylated ACC level at 3 uM by western blot analysis; format: cell-based; conditions: 3T3-L1, TDE = time-dependent effect; method in brief: as §1
# [6] = Decrease in triglyceride level in mouse 3T3L1 cells at 1 uM measured during 3 to 6 days by oil red O staining based microscopic analysis; format: functional, cell-based; conditions: 3T3-L1
# Method in brief: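 3T3-L1 cells given 1 µM compound during day 0-3, 0-6, 0-9, 3-6, 3-9 or 6-9 of differentiation. On Day 9, intracellular lipid measured by TG assay (Triton lysate, GPO-POD kit, per protein) and by Oil Red O staining with microscopy; n = 3.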
# [7] = Downregulation of C/EBP delta mRNA level in mouse 3T3L1 cells at 3 uM after 2 and 24 hrs by RT-PCR analysis; format: functional, cell-based; conditions: 3T3-L1
# Method in brief: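 3T3-L1 preadipocytes in adipogenic cocktail with compound (0.3-3.0 µM; 3 µM for the 2 h and 24 h time course). Total RNA extracted, cDNA made from 1 µg RNA with oligo primer, then PCR: 95 °C 10 min, 35 cycles of 95 °C 30 s, annealing 45 s, 72 °C 1 min, final 72 °C 10 min. Normalized to actin; n = 3.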
# [8] = Decrease in triglyceride accumulation in mouse 3T3L1 cells at 1 uM for 3 days oil red O staining based microscopic analysis; format: functional, cell-based; conditions: 3T3-L1
# Method in brief: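 3T3-L1 cells differentiated from 2 days post-confluence with IBMX/dexamethasone/insulin cocktail for 3 days, then insulin medium to Day 6. Compounds at 1 and 10 µM added Day 0 for 3 days. Triglyceride read on Day 6 with Oil Red O (formaldehyde fixation, 30 min stain, isopropanol extraction, OD 510 nm); n = 3.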
smiles,measurement,setting,value
O=Cc1c(-c2nc(NCCN3CCCC3)c3ccccc3n2)[nH]c2ccccc12,Time,3T3-L1 [1],6 days
same,inhibition,3T3-L1 [2],Active
same,Activity,[3],tde
same,viability at 3 µM,3T3-L1 [4],97.7%
same,Activity,[5],tde
same,inhibition,[6],80%
same,inhibition,[7],Active
same,inhibition,[8],87.6%
